pIC50: −log10 of the molar value. The source made the active and inactive calls. No cut-off for these calls is given here. Bounds are passed on as bounds.

In assay [1] the target is Histone-lysine N-methyltransferase, H3 lysine-79 specific (Homo sapiens, UniProt Q8TEK3). The assay can be described thus: Binding affinity to recombinant human N-terminal GST-tagged DOT1L (1 to 420 residues) expressed in Escherichia coli BL21 (DE3) assessed as increase in melting temperature incubated for 1 min by 1,8-ANS probe based thermal shift assay.
Sequence of Histone-lysine N-methyltransferase, H3 lysine-79 specific (Q8TEK3 whole entry, looked up, the tested form may be a part): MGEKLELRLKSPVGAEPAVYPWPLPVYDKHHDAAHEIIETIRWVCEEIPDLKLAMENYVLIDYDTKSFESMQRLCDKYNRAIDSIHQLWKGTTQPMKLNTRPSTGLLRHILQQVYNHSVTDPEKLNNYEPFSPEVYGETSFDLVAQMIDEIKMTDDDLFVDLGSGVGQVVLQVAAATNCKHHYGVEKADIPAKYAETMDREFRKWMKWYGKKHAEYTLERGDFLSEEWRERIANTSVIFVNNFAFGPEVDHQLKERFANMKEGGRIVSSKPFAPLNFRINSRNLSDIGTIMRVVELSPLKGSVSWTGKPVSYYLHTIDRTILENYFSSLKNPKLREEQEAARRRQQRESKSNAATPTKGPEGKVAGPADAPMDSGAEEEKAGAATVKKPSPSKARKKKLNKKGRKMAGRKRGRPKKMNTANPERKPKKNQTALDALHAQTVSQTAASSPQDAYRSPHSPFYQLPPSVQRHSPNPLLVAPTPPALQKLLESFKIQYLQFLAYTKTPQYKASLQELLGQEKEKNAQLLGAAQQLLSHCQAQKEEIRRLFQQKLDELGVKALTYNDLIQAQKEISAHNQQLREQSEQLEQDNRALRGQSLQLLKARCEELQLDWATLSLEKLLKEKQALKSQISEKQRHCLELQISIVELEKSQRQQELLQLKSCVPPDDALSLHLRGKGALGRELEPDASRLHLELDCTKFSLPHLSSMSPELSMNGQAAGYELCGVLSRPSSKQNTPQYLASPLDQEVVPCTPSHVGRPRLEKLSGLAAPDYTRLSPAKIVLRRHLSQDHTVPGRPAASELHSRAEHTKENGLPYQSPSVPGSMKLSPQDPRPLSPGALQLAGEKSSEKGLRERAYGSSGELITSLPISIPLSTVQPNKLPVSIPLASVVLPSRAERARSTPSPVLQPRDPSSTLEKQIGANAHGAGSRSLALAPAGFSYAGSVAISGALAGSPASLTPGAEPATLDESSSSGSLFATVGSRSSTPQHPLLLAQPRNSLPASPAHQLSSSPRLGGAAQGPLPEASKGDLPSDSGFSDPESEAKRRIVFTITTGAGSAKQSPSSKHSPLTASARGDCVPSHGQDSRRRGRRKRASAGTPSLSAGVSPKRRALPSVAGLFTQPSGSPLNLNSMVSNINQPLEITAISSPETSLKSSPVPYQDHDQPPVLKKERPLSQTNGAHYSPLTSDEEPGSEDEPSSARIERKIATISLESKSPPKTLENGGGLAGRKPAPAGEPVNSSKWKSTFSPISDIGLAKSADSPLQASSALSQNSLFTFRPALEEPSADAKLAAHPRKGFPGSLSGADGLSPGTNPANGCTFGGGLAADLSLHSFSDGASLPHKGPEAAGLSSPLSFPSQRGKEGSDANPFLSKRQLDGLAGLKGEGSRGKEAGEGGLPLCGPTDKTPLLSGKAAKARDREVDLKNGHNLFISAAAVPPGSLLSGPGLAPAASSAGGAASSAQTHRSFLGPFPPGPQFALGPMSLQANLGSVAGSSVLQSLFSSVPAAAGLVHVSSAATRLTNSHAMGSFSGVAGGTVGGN
Assay [2] has as its system Bone marrow cell. The assay can be described thus: Antiproliferative activity against mouse bone marrow cell transformed with MLL-AF9 assessed as reduction in cell growth measured after 6 days by hemocytometry. The format is functional, cell-based. Particulars: 144 h.
Assay [3] deals with Bone marrow cell. The assay is described as follows: Antiproliferative activity against mouse bone marrow cell transformed with MLL-AF9 assessed as reduction in cell growth measured after 9 days by hemocytometry. Particulars: 216 h. The format is functional, cell-based.
Assay [4] deals with Bone marrow cell. The assay is described as follows: Antiproliferative activity against mouse bone marrow cell transformed with MLL-AF9 assessed as reduction in cell growth measured after 11 days by hemocytometry. Particulars: 264 h. The format is functional, cell-based.
For assay [5], the system named is Bone marrow cell. The assay can be described thus: Antiproliferative activity against mouse bone marrow cell transformed with MLL-AF9 assessed as reduction in cell growth at 30 uM measured after 11 days by hemocytometry relative to control. The class given is functional. Particulars: 264 h, time 11 day.
For assay [6], the system named is Bone marrow cell. The assay is described as follows: Antiproliferative activity against mouse bone marrow cell transformed with E2A-HLF assessed as reduction in cell growth at 1 to 30 uM measured after 15 days by hemocytometry. The class given is functional, cell-based. Particulars: dose 1-30 µM, time 15.0 day.
In assay [7] the target is T1, Histone H3 methyltransferase DOT1 variant d (Mus musculus) (UniProt Q679P4).
T1 sequence (whole entry): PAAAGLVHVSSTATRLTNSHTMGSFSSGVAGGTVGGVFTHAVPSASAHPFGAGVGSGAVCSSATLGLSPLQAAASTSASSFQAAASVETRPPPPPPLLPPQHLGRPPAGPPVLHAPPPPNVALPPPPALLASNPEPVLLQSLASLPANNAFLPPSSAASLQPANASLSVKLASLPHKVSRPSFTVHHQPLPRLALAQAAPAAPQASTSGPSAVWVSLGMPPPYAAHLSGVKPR
The assay can be described thus: Inhibition of DOT1L in mouse bone marrow cell transformed with MLL-AF9 cells assessed as reduction in H3K79 methylation measured after 9 days by Western blot analysis. The class given is cell-based. Particulars: dose 1-30 µM, time 9.0 day.

For assay [8], the target named is T1, Histone H3 methyltransferase DOT1 variant d (Mus musculus). The assay can be described thus: Inhibition of DOT1L in mouse bone marrow cell transformed with MLL-AF9 cells assessed as reduction in H3K79 methylation at 30 uM measured after 9 days by Western blot analysis relative to control. Particulars: time 9.0 day. The class given is cell-based.
The target is the same in assay [9]. The assay can be described thus: Inhibition of DOT1L in mouse bone marrow cell transformed with MLL-AF9 cells assessed as reduction in H3K4me3 methylation at 1 to 30 uM measured after 6 days by Western blot analysis. The class given is cell-based. Particulars: dose 1-30 µM, time 6.0 day.
Assay [10] shares this target. The assay can be described thus: Inhibition of DOT1L in mouse bone marrow cell transformed with MLL-AF9 cells assessed as reduction in […] methylation at 1 to 30 uM measured after 6 days by Western blot analysis. The class given is cell-based. Particulars: dose 1-30 µM, time 6.0 day.
The subject of assay [11] is Bone marrow cell. The assay is described as follows: Induction of cell differentiation in mouse bone marrow cells transformed with MLL-AF9 assessed as change in morphology incubated for 6 days by Wright-Giemsa staining based inverted microscopy. The format is functional. Particulars: dose 1-30 µM, time 6.0 day. In outline:
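Cells taken on day 6 of the proliferation culture (MLL-AF9 murine line, IMDM + 15% FBS + IL-3, re-dosed at each split, 0.3% DMSO). Cytospun onto slides, Wright-Giemsa stained, and imaged under bright field on an inverted microscope to assess morphology.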

The target of assay [12] is DNA (cytosine-5)-methyltransferase 1 (Homo sapiens, UniProt P26358). The assay is described as follows: Inhibition of recombinant human DNMT1 using poly(dl-dC) as substrate by hotspot assay. Particulars: read-out: IC50.
Sequence of DNA (cytosine-5)-methyltransferase 1 (P26358 whole entry): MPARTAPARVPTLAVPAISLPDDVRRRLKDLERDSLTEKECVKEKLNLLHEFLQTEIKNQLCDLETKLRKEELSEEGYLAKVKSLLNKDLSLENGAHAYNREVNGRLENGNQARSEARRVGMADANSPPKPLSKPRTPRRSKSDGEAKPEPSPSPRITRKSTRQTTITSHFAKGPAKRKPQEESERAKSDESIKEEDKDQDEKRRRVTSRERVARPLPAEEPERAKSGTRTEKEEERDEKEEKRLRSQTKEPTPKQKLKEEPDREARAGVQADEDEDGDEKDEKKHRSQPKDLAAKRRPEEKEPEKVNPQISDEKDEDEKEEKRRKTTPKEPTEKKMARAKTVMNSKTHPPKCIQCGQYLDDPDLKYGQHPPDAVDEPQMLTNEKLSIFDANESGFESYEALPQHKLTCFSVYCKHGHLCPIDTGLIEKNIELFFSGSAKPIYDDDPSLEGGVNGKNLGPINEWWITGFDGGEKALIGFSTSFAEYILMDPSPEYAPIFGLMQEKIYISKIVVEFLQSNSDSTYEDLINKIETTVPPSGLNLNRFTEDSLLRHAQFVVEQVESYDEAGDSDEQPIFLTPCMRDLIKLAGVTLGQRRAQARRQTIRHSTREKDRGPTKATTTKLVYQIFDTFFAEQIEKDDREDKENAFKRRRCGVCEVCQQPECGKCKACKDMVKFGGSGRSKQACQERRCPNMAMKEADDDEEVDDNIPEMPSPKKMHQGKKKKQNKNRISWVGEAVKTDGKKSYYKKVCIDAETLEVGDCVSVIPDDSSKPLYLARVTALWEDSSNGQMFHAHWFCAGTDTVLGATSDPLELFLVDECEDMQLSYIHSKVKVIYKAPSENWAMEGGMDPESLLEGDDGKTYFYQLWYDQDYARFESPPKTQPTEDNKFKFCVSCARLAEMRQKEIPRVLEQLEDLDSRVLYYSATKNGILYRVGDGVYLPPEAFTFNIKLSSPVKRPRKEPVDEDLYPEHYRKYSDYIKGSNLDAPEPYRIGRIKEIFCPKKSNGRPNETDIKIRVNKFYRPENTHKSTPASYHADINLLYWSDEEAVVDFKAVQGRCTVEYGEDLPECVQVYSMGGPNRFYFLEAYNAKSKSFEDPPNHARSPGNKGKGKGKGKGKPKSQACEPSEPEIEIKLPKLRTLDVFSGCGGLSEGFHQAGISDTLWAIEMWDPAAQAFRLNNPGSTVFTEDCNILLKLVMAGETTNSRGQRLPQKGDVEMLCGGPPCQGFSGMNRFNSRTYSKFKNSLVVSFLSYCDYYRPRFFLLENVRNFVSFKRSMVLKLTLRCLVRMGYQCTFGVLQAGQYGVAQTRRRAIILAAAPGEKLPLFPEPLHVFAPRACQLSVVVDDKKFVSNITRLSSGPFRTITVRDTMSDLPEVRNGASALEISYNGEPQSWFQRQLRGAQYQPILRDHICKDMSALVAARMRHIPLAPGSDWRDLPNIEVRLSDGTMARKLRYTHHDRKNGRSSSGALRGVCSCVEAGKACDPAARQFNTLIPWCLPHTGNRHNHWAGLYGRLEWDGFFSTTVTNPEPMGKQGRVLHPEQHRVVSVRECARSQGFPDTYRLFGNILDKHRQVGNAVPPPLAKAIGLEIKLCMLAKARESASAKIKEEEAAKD
Assay [13] has as its target Histone-lysine N-methyltransferase EZH2 (Homo sapiens, UniProt Q15910). The assay can be described thus: Inhibition of recombinant human EZH2 using core histone as substrate by hotspot assay.
Assay [14] concerns the target Protein arginine N-methyltransferase 5 (Homo sapiens, UniProt O14744). The assay is described as follows: Inhibition of recombinant human PRMT5 using histone H2A as substrate by hotspot assay. Particulars: read-out: IC50.
Assay [15] has as its target T2, Protein arginine N-methyltransferase 7 (Homo sapiens, UniProt Q9NVM4).
T2 sequence (Q9NVM4 whole entry): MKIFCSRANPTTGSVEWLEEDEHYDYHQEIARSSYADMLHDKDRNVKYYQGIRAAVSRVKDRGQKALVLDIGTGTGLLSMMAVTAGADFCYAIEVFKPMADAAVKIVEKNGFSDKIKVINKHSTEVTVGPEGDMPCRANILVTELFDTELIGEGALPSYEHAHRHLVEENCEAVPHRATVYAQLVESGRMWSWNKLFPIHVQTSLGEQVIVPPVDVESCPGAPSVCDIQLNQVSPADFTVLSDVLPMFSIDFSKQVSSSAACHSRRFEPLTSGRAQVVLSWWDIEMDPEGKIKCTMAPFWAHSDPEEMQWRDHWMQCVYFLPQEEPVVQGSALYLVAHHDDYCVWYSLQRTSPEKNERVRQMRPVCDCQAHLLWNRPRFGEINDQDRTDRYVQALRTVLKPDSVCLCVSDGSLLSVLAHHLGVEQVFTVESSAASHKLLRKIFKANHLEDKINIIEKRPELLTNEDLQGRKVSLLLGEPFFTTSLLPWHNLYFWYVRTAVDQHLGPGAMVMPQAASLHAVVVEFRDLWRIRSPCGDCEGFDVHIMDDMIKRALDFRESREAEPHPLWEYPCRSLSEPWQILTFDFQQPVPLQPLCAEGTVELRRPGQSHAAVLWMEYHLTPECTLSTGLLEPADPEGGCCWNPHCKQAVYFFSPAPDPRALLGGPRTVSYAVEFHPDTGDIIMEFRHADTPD
The assay can be described thus: Inhibition of recombinant human PRMT7 using GST-GAR as substrate by hotspot assay.

The target in assay [16] is Protein arginine N-methyltransferase 8 (Homo sapiens, UniProt Q9NR22). The assay can be described thus: Inhibition of recombinant human PRMT8 using histone H4 as substrate by hotspot assay.
Sequence of Protein arginine N-methyltransferase 8 (Q9NR22 whole entry): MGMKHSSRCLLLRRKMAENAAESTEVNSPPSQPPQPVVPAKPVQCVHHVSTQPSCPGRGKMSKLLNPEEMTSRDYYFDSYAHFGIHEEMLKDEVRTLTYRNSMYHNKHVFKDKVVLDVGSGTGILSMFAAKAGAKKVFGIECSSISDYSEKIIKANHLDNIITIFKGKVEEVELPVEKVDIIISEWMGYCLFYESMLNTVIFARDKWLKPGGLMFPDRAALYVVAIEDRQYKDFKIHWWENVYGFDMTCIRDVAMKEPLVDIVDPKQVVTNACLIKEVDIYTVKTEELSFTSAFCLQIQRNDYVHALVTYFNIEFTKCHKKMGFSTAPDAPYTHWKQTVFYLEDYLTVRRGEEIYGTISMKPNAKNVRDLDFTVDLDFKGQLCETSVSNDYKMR

Sequence of Histone-lysine N-methyltransferase EZH2 (Q15910 whole entry): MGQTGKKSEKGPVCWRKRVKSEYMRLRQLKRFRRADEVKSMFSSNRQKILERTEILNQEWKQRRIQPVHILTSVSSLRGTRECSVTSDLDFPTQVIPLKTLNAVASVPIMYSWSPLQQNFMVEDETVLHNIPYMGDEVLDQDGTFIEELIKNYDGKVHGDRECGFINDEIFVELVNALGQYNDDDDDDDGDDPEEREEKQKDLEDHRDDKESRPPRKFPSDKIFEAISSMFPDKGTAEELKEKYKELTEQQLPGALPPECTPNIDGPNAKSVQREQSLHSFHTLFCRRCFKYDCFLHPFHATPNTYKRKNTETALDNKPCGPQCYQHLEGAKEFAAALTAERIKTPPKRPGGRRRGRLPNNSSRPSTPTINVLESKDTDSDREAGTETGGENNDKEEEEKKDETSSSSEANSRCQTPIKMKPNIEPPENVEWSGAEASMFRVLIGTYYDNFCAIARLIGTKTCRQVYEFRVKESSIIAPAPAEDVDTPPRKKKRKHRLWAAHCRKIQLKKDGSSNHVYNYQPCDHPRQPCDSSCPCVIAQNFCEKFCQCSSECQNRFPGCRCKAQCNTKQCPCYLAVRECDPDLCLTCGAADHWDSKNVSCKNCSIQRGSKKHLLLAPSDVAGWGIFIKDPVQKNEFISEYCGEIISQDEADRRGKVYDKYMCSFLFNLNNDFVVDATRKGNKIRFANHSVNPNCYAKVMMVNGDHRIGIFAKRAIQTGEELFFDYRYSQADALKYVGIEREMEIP
Sequence of Protein arginine N-methyltransferase 5 (O14744 whole entry): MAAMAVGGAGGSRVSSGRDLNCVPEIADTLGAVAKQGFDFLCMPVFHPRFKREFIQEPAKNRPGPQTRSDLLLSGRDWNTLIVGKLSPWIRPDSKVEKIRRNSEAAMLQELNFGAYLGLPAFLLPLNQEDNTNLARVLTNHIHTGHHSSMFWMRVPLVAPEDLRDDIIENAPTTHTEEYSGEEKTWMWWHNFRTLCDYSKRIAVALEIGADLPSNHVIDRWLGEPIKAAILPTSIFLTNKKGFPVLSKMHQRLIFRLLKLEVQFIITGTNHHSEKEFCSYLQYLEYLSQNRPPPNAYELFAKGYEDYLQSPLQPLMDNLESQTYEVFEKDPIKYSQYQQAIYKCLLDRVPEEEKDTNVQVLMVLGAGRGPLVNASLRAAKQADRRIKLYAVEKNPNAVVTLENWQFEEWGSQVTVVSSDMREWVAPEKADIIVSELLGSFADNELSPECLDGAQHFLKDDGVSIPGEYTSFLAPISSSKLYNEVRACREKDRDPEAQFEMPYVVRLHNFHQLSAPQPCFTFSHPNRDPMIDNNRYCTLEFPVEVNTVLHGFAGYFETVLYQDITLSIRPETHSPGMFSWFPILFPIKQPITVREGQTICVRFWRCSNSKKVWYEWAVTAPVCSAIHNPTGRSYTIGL

For the molecule `CC(C)(C)c1ccc(NC(=O)c2ncn(CC(=O)NCCn3ccc4c(N)ncnc43)n2)cc1`, the Activity entry in [1] and in assay [11] was “Dose-dependent effect” each time. For the same molecule, the pIC50 in assay [2] was 5.06; in assay [3], 5.38; in assay [4], 6.00; in assay [12], 3.61; in assay [14] it was 3.78; in assay [16], below 3.60. Further, the inhibition at 30 µM in assay [5] is 100%. In addition, the inhibition result in assay [6], in [9] and in assay [10] was “inactive” throughout. Moreover, the inhibition entry in assay [7] was “Dose-dependent effect”; in assay [8], 100%. Further, the IC50 result in assay [13] and in assay [15] was “Not Active” throughout.
